Activity calls are given as the source filed them. The rule behind the calls is not given here.
Legend:
Influenza A virus [1] = assay: Antiviral activity against Influenza A virus A/WSN/33(H1N1) infected in MDCK cells assessed as inhibition of neuraminidase activity using 2'-(4-methylumbelliferyl)-alpha-D-N-acetylneuraminic acid substrate pretreated with cells for 24 hrs followed by viral infection measured after 20 hrs by fluorescence assay; assay type: functional, organism-based; settings: A/WSN/1933(H1N1)
How it was run: (§1)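 MDCK cells at 1 × 10^4 cells/well in DMEM with 0.3% FBS, 1% penicillin/streptomycin and 1% DMSO. After 24 h, serially diluted compound was added for a further 24 h. Cells were infected with A/WSN/33 at 250 IU/well for 20 h at 37 °C. Supernatant was replaced with 25 μM MUNANA in 33 mM MES, pH 6.5, for 45 min at 30 °C. Reaction stopped with glycine pH 10.5/25% ethanol; fluorescence read at ex 355/em 460 nm. EC50 averaged over n ≥ 2.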

[2] = Cytotoxicity against MDCK cells after 10 mins by CellTiter-Glo assay; assay type: cell-based, Canis lupus familiaris; settings: dog
How it was run: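 Uninfected cultures run in parallel with the MDCK neuraminidase antiviral assay. CellTiter-Glo reagent added, 10 min at room temperature, luminescence read.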

A549 [3] = assay: Drug metabolism in human A549 cells assessed as nucleoside triphosphate formation at 50 uM after 24 hrs by LC-MS/Ms analysis; assay type: ADME, cell-based; settings: a549, 24 h, BLD = below limit of detection
[4] = Prodrug conversion in NHBE cells assessed as ((2R,3S,4R,5S)-5-(2-carbamoyl-3-fluoropyridin-4-yl)-3,4-dihydroxytetrahydrofuran-2-yl)methyl tetrahydrogen triphosphate level per million cells at 50 uM after 24 hrs by LC-MS/Ms analysis; assay type: ADME, cell-based; settings: human
A549 [5] = assay: Prodrug conversion in human A549 cells assessed as ((2R,3S,4R,5S)-5-(2-carbamoyl-3-fluoropyridin-4-yl)-3,4-dihydroxytetrahydrofuran-2-yl)methyl tetrahydrogen triphosphate level per million cells at 50 uM after 24 hrs by LC-MS/Ms analysis; assay type: ADME, cell-based; settings: a549, 24 h
MDCK [6] = assay: Prodrug conversion in MDCK cells assessed as ((2R,3S,4R,5S)-5-(2-carbamoyl-3-fluoropyridin-4-yl)-3,4-dihydroxytetrahydrofuran-2-yl)methyl tetrahydrogen triphosphate level per million cells at 50 uM after 24 hrs by LC-MS/Ms analysis; assay type: ADME, cell-based, Canis lupus familiaris; settings: dog
[7] = Prodrug conversion in NHBE cells assessed as ((2R,3S,4R,5S)-5-(2-carbamoyl-3-fluoropyridin-4-yl)-3,4-dihydroxytetrahydrofuran-2-yl)methyl dihydrogen phosphate level per million cells at 50 uM after 24 hrs by LC-MS/Ms analysis; assay type: ADME, cell-based; settings: human
A549 [8] = assay: Prodrug conversion in human A549 cells assessed as ((2R,3S,4R,5S)-5-(2-carbamoyl-3-fluoropyridin-4-yl)-3,4-dihydroxytetrahydrofuran-2-yl)methyl dihydrogen phosphate level per million cells at 50 uM after 24 hrs by LC-MS/Ms analysis; assay type: ADME, cell-based; settings: a549, 24 h
MDCK [9] = assay: Prodrug conversion in MDCK cells assessed as ((2R,3S,4R,5S)-5-(2-carbamoyl-3-fluoropyridin-4-yl)-3,4-dihydroxytetrahydrofuran-2-yl)methyl dihydrogen phosphate level per million cells at 50 uM after 24 hrs by LC-MS/Ms analysis; assay type: ADME, cell-based, Canis lupus familiaris; settings: dog
Blood [10] = assay: Prodrug conversion in Balb/c mouse assessed as 4-((2S,3R,4S,5R)-3,4-dihydroxy-5-(hydroxymethyl)tetrahydrofuran-2-yl)-3-fluoropicolinamide level in blood at 2 mg/kg, iv measured at 0.25 hrs post dose by LC-MS/MS analysis; assay type: ADME, organism-based; settings: in vivo
How it was run: (§2)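 Female Balb/c mice (N = 2), fasted overnight, given the prodrug IV at 2 mg/kg in 10% DMSO/60% PEG400/30% water. Under isoflurane anaesthesia, blood sampled at 0.25 and 2 h post dose. Parent nucleoside measured in blood; monophosphate and triphosphate measured in lung.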

Lung [11] = assay: Prodrug conversion in Balb/c mouse assessed as ((2R,3S,4R,5S)-5-(2-carbamoyl-3-fluoropyridin-4-yl)-3,4-dihydroxytetrahydrofuran-2-yl)methyl dihydrogen phosphate level in lung at 2 mg/kg, iv measured at 0.25 hrs post dose by LC-MS/MS analysis; assay type: ADME, organism-based; settings: in vivo; how it was run: as §2
Lung [12] = assay: Prodrug conversion in Balb/c mouse assessed as ((2R,3S,4R,5S)-5-(2-carbamoyl-3-fluoropyridin-4-yl)-3,4-dihydroxytetrahydrofuran-2-yl)methyl tetrahydrogen triphosphate level in lung at 2 mg/kg, iv measured at 0.25 hrs post dose by LC-MS/MS analysis; assay type: ADME, organism-based; settings: in vivo; how it was run: as §2
Influenza A virus [13] = assay: Antiviral activity against Influenza A virus A/WSN/33(H1N1) infected in NHBE cells; assay type: functional, organism-based; settings: A/WSN/1933(H1N1)
Influenza A virus [14] = assay: Antiviral activity against Influenza A virus A/WSN/33(H1N1) infected in human A549 cells; assay type: functional, organism-based; settings: A/WSN/1933(H1N1)
Influenza A virus [15] = assay: Antiviral activity against Influenza A virus infected in MDCK cells; assay type: functional, organism-based; how it was run: as §1
Blood [16] = assay: Prodrug conversion in Balb/c mouse assessed as 4-((2S,3R,4S,5R)-3,4-dihydroxy-5-(hydroxymethyl)tetrahydrofuran-2-yl)-3-fluoropicolinamide level in blood at 2 mg/kg, iv measured at 2 hrs post dose by LC-MS/MS analysis; assay type: ADME, organism-based; settings: in vivo; how it was run: as §2
Lung [17] = assay: Prodrug conversion in Balb/c mouse assessed as ((2R,3S,4R,5S)-5-(2-carbamoyl-3-fluoropyridin-4-yl)-3,4-dihydroxytetrahydrofuran-2-yl)methyl dihydrogen phosphate level in lung at 2 mg/kg, iv measured at 2 hrs post dose by LC-MS/MS analysis; assay type: ADME, organism-based; settings: in vivo; how it was run: as §2
Lung [18] = assay: Prodrug conversion in Balb/c mouse assessed as ((2R,3S,4R,5S)-5-(2-carbamoyl-3-fluoropyridin-4-yl)-3,4-dihydroxytetrahydrofuran-2-yl)methyl tetrahydrogen triphosphate level in lung at 2 mg/kg, iv measured at 2 hrs post dose by LC-MS/MS analysis; assay type: ADME, organism-based; settings: in vivo, BLD = below limit of detection; how it was run: as §2
[19] = Drug metabolism in NHBE cells assessed as ((2R,3S,4R,5S)-5-(2-carbamoyl-3-fluoropyridin-4-yl)-3,4-dihydroxytetrahydrofuran-2-yl)methyl tetrahydrogen triphosphate level per million cells at 50 uM after 24 hrs by LC-MS/Ms analysis; assay type: ADME, cell-based; settings: human
A549 [20] = assay: Drug metabolism in human A549 cells assessed as ((2R,3S,4R,5S)-5-(2-carbamoyl-3-fluoropyridin-4-yl)-3,4-dihydroxytetrahydrofuran-2-yl)methyl tetrahydrogen triphosphate level per million cells at 50 uM after 24 hrs by LC-MS/Ms analysis; assay type: ADME, cell-based; settings: a549, 24 h
MDCK [21] = assay: Drug metabolism in MDCK cells assessed as ((2R,3S,4R,5S)-5-(2-carbamoyl-3-fluoropyridin-4-yl)-3,4-dihydroxytetrahydrofuran-2-yl)methyl tetrahydrogen triphosphate level per million cells at 50 uM after 24 hrs by LC-MS/Ms analysis; assay type: ADME, cell-based, Canis lupus familiaris; settings: dog
[22] = Drug metabolism in NHBE cells assessed as ((2R,3S,4R,5S)-5-(2-carbamoyl-3-fluoropyridin-4-yl)-3,4-dihydroxytetrahydrofuran-2-yl)methyl dihydrogen phosphate level per million cells at 50 uM after 24 hrs by LC-MS/Ms analysis; assay type: ADME, cell-based; settings: human
A549 [23] = assay: Drug metabolism in human A549 cells assessed as ((2R,3S,4R,5S)-5-(2-carbamoyl-3-fluoropyridin-4-yl)-3,4-dihydroxytetrahydrofuran-2-yl)methyl dihydrogen phosphate level per million cells at 50 uM after 24 hrs by LC-MS/Ms analysis; assay type: ADME, cell-based; settings: a549, 24 h
MDCK [24] = assay: Drug metabolism in MDCK cells assessed as ((2R,3S,4R,5S)-5-(2-carbamoyl-3-fluoropyridin-4-yl)-3,4-dihydroxytetrahydrofuran-2-yl)methyl dihydrogen phosphate level per million cells at 50 uM after 24 hrs by LC-MS/Ms analysis; assay type: ADME, cell-based, Canis lupus familiaris; settings: dog
Tni [25] = assay: (§3) Binding affinity to recombinant Influenza A virus A/chicken/Nanchang/3-120/01(H3N2) RNA polymerase subunit C-terminal TAP/His6-tagged PA/PB1/PB2 expressed in Tni cells assessed as compound incorporation by measuring 14-mer product formation using 5'-pApG/14-nucleotide RNA with U as nucleotide as primer/template at 100 uM after 30 mins in presence of [alpha-33P]CTP by PAGE analysis; assay type: cell-based
Tni [26] = assay: as §3, with “measuring 10 to” for “measuring”, “C” for “U”; assay type: cell-based
[27] = Inhibition of recombinant human Norovirus GII.4 RNA-dependent RNA polymerase expressed in Escherichia coli assessed as inhibition of [3H]UTP incorporation using HCV 5'-untranslated region RNA template incubated for 2.5 hrs by radiometric assay
[28] = Inhibition of HCV NS5B RNA-dependent RNA polymerase assessed as inhibition of [3H]CTP incorporation using HCV 5'-untranslated region RNA template incubated for 2 hrs; parameters: species or system Hepacivirus hominis
[29] = Inhibition of human rhinovirus 16 RNA-dependent RNA polymerase assessed as inhibition of [3H]UTP incorporation using HCV 5'-untranslated region RNA template incubated for 2.5 hrs by radiometric assay; parameters: species or system rhinovirus A16

NC(=O)c1nc(F)cn([C@@H]2O[C@H](CO)[C@@H](O)[C@H]2O)c1=O
EC50 (Influenza A virus [1]): 2.2 µM
CC50 at 10 min [2]: > 400 µM

NC(=O)c1nccc([C@@H]2O[C@H](CO)[C@@H](O)[C@H]2O)c1Cl
Drug metabolism (A549 [3]): BLD

C#Cc1c([C@@H]2O[C@H](CO)[C@@H](O)[C@H]2O)ccnc1C(N)=O
EC50 (Influenza A virus [1]): 36 µM
CC50 at 10 min [2]: 98 µM

CC(C)(C)C(=O)OCOP(=O)(OCOC(=O)C(C)(C)C)OC[C@H]1O[C@@H](c2ccnc(C(N)=O)c2F)[C@H](O)[C@@H]1O
EC50 (Influenza A virus [1]): 5.8 µM
CC50 at 10 min [2]: > 400 µM
Drug metabolism [4]: 7.22 pmol
Drug metabolism (A549 [5]): 5 pmol
Drug metabolism (MDCK [6]): 179 pmol
Drug metabolism [7]: 113 pmol
Drug metabolism (A549 [8]): 74 pmol
Drug metabolism (MDCK [9]): 248 pmol
Drug metabolism (Blood [10]): 1436 nM
Drug metabolism (Lung [11]): 1764 nM
Drug metabolism (Lung [12]): < 60 nM
EC50 (Influenza A virus [13]): 57.5 µM
EC50 (Influenza A virus [14]): 34.7 µM
EC50 (Influenza A virus [15]): 5.8 µM
Drug metabolism (Blood [16]): 422 nM
Drug metabolism (Lung [17]): 792 nM
Drug metabolism (Lung [18]): BLD

NC(=O)c1nccc([C@@H]2O[C@H](CO)[C@@H](O)[C@H]2O)c1O
EC50 (Influenza A virus [1]): 1.3 µM
CC50 at 10 min [2]: 2 µM

NC(=O)c1nccc([C@@H]2O[C@H](CO)[C@@H](O)[C@H]2F)c1F
EC50 (Influenza A virus [1]): 87 µM
CC50 at 10 min [2]: 306 µM

NC(=O)c1nccc([C@@H]2O[C@H](CO)[C@@H](O)[C@H]2O)c1F
EC50 (Influenza A virus [1]): 1.9 µM
CC50 at 10 min [2]: > 400 µM
Drug metabolism [19]: 21.6 pmol
Drug metabolism (A549 [20]): 11.6 pmol
Drug metabolism (MDCK [21]): 192 pmol
Drug metabolism [22]: 262 pmol
Drug metabolism (A549 [23]): 41 pmol
Drug metabolism (MDCK [24]): 48.5 pmol
EC50 (Influenza A virus [13]): 29.5 µM
EC50 (Influenza A virus [14]): 52 µM
EC50 (Influenza A virus [15]): 1.9 µM

C[C@H](NP(=O)(OC[C@H]1O[C@@H](c2ccnc(C(N)=O)c2F)[C@H](O)[C@@H]1O)Oc1ccccc1)C(=O)CC1CCCCC1 (some centres not stated)
EC50 (Influenza A virus [1]): 129 µM
Drug metabolism ([4]; BLD = below limit of detection): BLD
Drug metabolism (A549 [5]; BLD = below limit of detection): BLD
Drug metabolism (MDCK [6]; BLD = below limit of detection): BLD
Drug metabolism [7]: 42.6 pmol
Drug metabolism (A549 [8]): 59.5 pmol
Drug metabolism (MDCK [9]): 44.7 pmol
EC50 (Influenza A virus [14]): 74.1 µM
EC50 (Influenza A virus [15]): 129 µM

NC(=O)c1nccc([C@@H]2O[C@H](COP(=O)(O)OP(=O)(O)OP(=O)(O)O)[C@@H](O)[C@H]2O)c1F
Activity (Tni [25]): Active
Activity (Tni [26]): Active
IC50 [27]: 3.5 µM
IC50 [28]: 5.3 µM
IC50 [29]: 4 µM

COc1c(C(N)=O)ccnc1[C@@H]1O[C@H](CO)[C@@H](O)[C@H]1O
EC50 (Influenza A virus [1]): 88 µM
CC50 at 10 min [2]: 207 µM

C=Cc1c([C@@H]2O[C@H](CO)[C@@H](O)[C@H]2O)ccnc1C(N)=O
EC50 (Influenza A virus [1]): 58 µM
CC50 at 10 min [2]: 152 µM

NC(=O)c1nccc([C@@H]2O[C@H](CO)[C@@H](O)[C@H]2O)n1
EC50 (Influenza A virus [1]): 8.7 µM
CC50 at 10 min [2]: > 200 µM
Drug metabolism (A549 [3]): BLD

NC(=O)c1nccc([C@@H]2O[C@](F)(CO)[C@@H](O)[C@H]2O)c1F
EC50 (Influenza A virus [1]): 98 µM
CC50 at 10 min [2]: 185 µM
Drug metabolism (A549 [3]): BLD

NC(=O)c1cc([C@@H]2O[C@H](CO)[C@@H](O)[C@H]2O)ccn1
Drug metabolism (A549 [3]): BLD

NC(=O)c1nc(F)cnc1O [FAVIPIRAVIR]
EC50 (Influenza A virus [1]): 2.7 µM
CC50 at 10 min [2]: > 400 µM

Cn1cc([C@@H]2O[C@H](CO)[C@@H](O)[C@H]2O)c(=O)c(C(N)=O)n1
EC50 (Influenza A virus [1]): 91 µM
CC50 at 10 min [2]: 291 µM
Drug metabolism (A549 [3]): BLD
